Measurements taken from ChEMBL document CHEMBL3046951, “Volatile constituents from the leaves of Callicarpa japonica Thunb. and their antibacterial activities” (2004).

Assays:
Type in all cases: functional
Bacillus cereus [1] = assay: Antimicrobial activity against Bacillus cereus ATCC 11778 assessed as growth inhibition rate at 64.76 mg/l after 72 hr by spectrophotometry; conditions: ATCC 11778, 72 h, read-out: GI
Method in brief: (§1)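 Pure volatile compounds (purity >95%; one at 90%) were tested against B. cereus ATCC 11778. The strain was grown at 30 °C in nutrient broth for 24 h, then subcultured for 18 h. Optical density was read in a Bioscreen C every 24 h for 72 h, with 10% Tween 80 as the control.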

Listeria monocytogenes [2] = assay: Antimicrobial activity against Listeria monocytogenes ATCC 19111 assessed as growth inhibition rate at 64.76 mg/l after 72 hr by spectrophotometry; conditions: ATCC 19111, 72 h, read-out: GI
Method in brief: (§2)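 L. monocytogenes was grown at 30 °C in tryptic soy broth, subcultured for 18 h, and exposed to pure volatile compounds (>95% purity). Growth was followed by Bioscreen C optical density every 24 h for 72 h against a 10% Tween 80 control.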

Salmonella typhimurium [3] = assay: Antimicrobial activity against Salmonella enterica subsp. enterica serovar Typhimurium ATCC 14028 assessed as growth inhibition rate at 64.76 mg/l after 72 hr by spectrophotometry; conditions: ATCC 14028, 72 h, read-out: GI
Staphylococcus aureus [4] = assay: Antimicrobial activity against Staphylococcus aureus ATCC 25923 assessed as growth inhibition rate at 64.76 mg/l after 72 hr by spectrophotometry; conditions: ATCC 25923, 72 h, read-out: GI
Escherichia coli [5] = assay: Antimicrobial activity against Escherichia coli O157:H7 ATCC 43894 assessed as growth inhibition rate at 64.76 mg/l after 72 hr by spectrophotometry; conditions: O157:H7 ATCC 43894, 72 h, read-out: GI
Method in brief: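 Authentic volatiles (>95% purity; 2,4-heptadienal 90%) tested against 18 h subcultures. Growth media: E. coli O157:H7 and S. aureus in tryptic soy broth at 37 °C; L. monocytogenes in tryptic soy broth at 30 °C; V. parahaemolyticus in tryptic soy broth + 3% NaCl at 37 °C; S. typhimurium in nutrient broth at 30 °C. Bioscreen C OD every 24 h for 72 h versus 10% Tween 80 control.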

Vibrio parahaemolyticus [6] = assay: Antimicrobial activity against Vibrio parahaemolyticus ATCC 33844 assessed as growth inhibition rate at 64.76 mg/l after 72 hr by spectrophotometry; conditions: ATCC 33844, 72 h, read-out: GI
Escherichia coli [7] = assay: Antimicrobial activity against Escherichia coli O157:H7 ATCC 43894 assessed as growth inhibition rate at 4.64 mg/l after 72 hr by spectrophotometry; conditions: O157:H7 ATCC 43894, 72 h, read-out: GI
Salmonella typhimurium [8] = assay: Antimicrobial activity against Salmonella enterica subsp. enterica serovar Typhimurium ATCC 14028 assessed as growth inhibition rate at 4.64 mg/l after 72 hr by spectrophotometry; conditions: ATCC 14028, 72 h, read-out: GI
Method in brief: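 Salmonella Typhimurium ATCC 14028 grown in nutrient broth at 30 °C, precultured 24 h, then subcultured 1:100 for 18 h before testing. Single volatile compounds (>95% pure) were added. OD was read every 24 h over 72 h in a Bioscreen C, with 10% Tween 80 as the comparison control.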

Bacillus cereus [9] = assay: Antimicrobial activity against Bacillus cereus ATCC 11778 assessed as growth inhibition rate at 4.64 mg/l after 72 hr by spectrophotometry; conditions: ATCC 11778, 72 h, read-out: GI; method in brief: as §1
Staphylococcus aureus [10] = assay: Antimicrobial activity against Staphylococcus aureus ATCC 25923 assessed as growth inhibition rate at 4.64 mg/l after 72 hr by spectrophotometry; conditions: ATCC 25923, 72 h, read-out: GI
Vibrio parahaemolyticus [11] = assay: Antimicrobial activity against Vibrio parahaemolyticus ATCC 33844 assessed as growth inhibition rate at 4.64 mg/l after 72 hr by spectrophotometry; conditions: ATCC 33844, 72 h, read-out: GI
Listeria monocytogenes [12] = assay: Antimicrobial activity against Listeria monocytogenes ATCC 19111 assessed as growth inhibition rate at 4.64 mg/l after 72 hr by spectrophotometry; conditions: ATCC 19111, 72 h, read-out: GI; method in brief: as §2

Row | Compound | inhibition of growth at 64.76 µg/mL (Bacillus cereus [1]) [%] | inhibition of growth at 64.76 µg/mL (Listeria monocytogenes [2]) [%] | inhibition of growth at 64.76 µg/mL (Salmonella typhimurium [3]) [%] | inhibition of growth at 64.76 µg/mL (Staphylococcus aureus [4]) [%] | inhibition of growth at 64.76 µg/mL (Escherichia coli [5]) [%] | inhibition of growth at 64.76 µg/mL (Vibrio parahaemolyticus [6]) [%] | inhibition of growth at 4.64 µg/mL (Escherichia coli [7]) [%] | inhibition of growth at 4.64 µg/mL (Salmonella typhimurium [8]) [%] | inhibition of growth at 4.64 µg/mL (Bacillus cereus [9]) [%] | inhibition of growth at 4.64 µg/mL (Staphylococcus aureus [10]) [%] | inhibition of growth at 4.64 µg/mL (Vibrio parahaemolyticus [11]) [%] | inhibition of growth at 4.64 µg/mL (Listeria monocytogenes [12]) [%]
1 | C/C1=C\CC/C(C)=C/CC(C)(C)/C=C/C1 [ALPHA-HUMULONE] | 40.1 | 13.9 | 6.9 | 6.6 | 4.6 | 15.7 |  |  |  |  |  | 
2 | C[C@@H]1CC[C@@H]2[C@@H]1[C@H]1[C@@H](CC[C@@]2(C)O)C1(C)C [GLOBULOL] |  |  |  |  |  |  | 0 | 0.8 | 1.9 | 8.3 | 0 | 6.3
